# Measurements from ChEMBL document CHEMBL1123617, “Antipsychotic activity of substituted gamma-carbolines” (J Med Chem, 1987).
# What was measured:
# [1] = target: T1, Serotonin 2 (5-HT2) receptor (Rattus norvegicus, UniProt P30994+P08909+P14842); assay: In vitro 5-hydroxytryptamine 2 receptor affinity by using [3H]spiperone as the radioligand in rat cortical tissue.
# Rattus norvegicus [2] = assay: Potential antipsychotic activity was assessed by measuring the ability to block the conditioned avoidance response(CAR) in rats on oral administration; value may range from 30 to 62; assay type: functional
# Procedure, shortened: (§1)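 Each session had 60 trials, with a control session before every drug run. Trials with no avoidance response (avoidance block) were summed over rats at each dose and expressed as a percentage of total trials. Control avoidance was set at 100%. The dose giving 50% block (AB50) was fitted by least squares.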
# D(2) dopamine receptor [3] = target: T2, D(2) dopamine receptor (Rattus norvegicus, UniProt P61169); assay: In vitro Dopamine receptor D2 affinity by using [3H]spiperone as the radioligand in rat limbic system at 1 uM concentration of compound; value may range from 39 to 78; assay type: tissue-based
# T2 sequence (P61169 whole entry): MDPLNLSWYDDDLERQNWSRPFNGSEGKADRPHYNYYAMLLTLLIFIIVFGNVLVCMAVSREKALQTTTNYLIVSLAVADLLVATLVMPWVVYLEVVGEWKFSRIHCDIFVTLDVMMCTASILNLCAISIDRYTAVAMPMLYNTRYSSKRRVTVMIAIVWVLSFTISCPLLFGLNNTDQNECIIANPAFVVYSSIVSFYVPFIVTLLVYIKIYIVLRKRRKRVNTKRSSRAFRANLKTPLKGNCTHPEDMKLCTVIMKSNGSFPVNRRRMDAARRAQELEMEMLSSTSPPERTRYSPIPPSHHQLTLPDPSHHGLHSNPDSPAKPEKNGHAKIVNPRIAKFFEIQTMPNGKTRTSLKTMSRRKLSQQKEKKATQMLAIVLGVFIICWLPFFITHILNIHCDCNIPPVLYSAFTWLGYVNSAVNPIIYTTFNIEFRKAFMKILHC
# Rattus norvegicus [4] = assay: Potential antipsychotic activity was assessed by measuring the ability to block the conditioned avoidance response(CAR) in rats on oral administration.; assay type: functional
# D(2) dopamine receptor [5] = target: T2, D(2) dopamine receptor; assay: In vitro Dopamine receptor D2 affinity by using [3H]spiperone as the radioligand in rat limbic system at 1 uM concentration of compound; value may range from 14 to 22; assay type: tissue-based
# Mus musculus [6] = species on record: Mus musculus; assay: animal or person; details: ip
# Mus musculus [7] = species on record: Mus musculus; assay: animal or person; details: ip; remark: listed apart in the source
# [8] = target: T1, Serotonin 2 (5-HT2) receptor; assay: In vitro 5-hydroxytryptamine 2 receptor affinity by using [3H]spiperone as the radioligand in rat cortical tissue; value may range from 23 to 187
# Rattus norvegicus [9] = assay: Potential antipsychotic activity was assessed by measuring the ability to block the conditioned avoidance response(CAR) in rats on oral administration; value may range from 6 to 63; assay type: functional; procedure, shortened: as §1
# Rattus norvegicus [10] = assay: Potential antipsychotic activity was assessed by measuring the ability to block the conditioned avoidance response(CAR) in rats on oral administration; assay type: functional
# [11] = target: T1, Serotonin 2 (5-HT2) receptor; assay: In vitro 5-hydroxytryptamine 2 receptor affinity by using [3H]spiperone as the radioligand in rat cortical tissue; value may range from 136 to 220
# [12] = target: D(2) dopamine receptor (Rattus norvegicus) (UniProt P61169); assay: In vitro Dopamine receptor D2 affinity by using [3H]spiperone as the radioligand in rat limbic system at 1 uM concentration of compound at 1 uM; assay type: tissue-based
# D(2) dopamine receptor (Rattus norvegicus), sequence (P61169 whole entry): as above
# [13] = target: D(2) dopamine receptor (Rattus norvegicus) (UniProt P61169); assay: In vitro Dopamine receptor D2 affinity by using [3H]spiperone as the radioligand in rat limbic system at 1 uM; assay type: tissue-based
# [14] = target: T1, Serotonin 2 (5-HT2) receptor; assay: In vitro 5-hydroxytryptamine 2 receptor affinity by using [3H]spiperone as the radioligand in rat cortical tissue; value may range from 197 to 341
# Rattus norvegicus [15] = assay: Potential antipsychotic activity was assessed by measuring the ability to block the conditioned avoidance response(CAR) in rats on oral administration; value may range from 26 to 51; assay type: functional; procedure, shortened: as §1
# D(2) dopamine receptor [16] = target: T2, D(2) dopamine receptor; assay: In vitro Dopamine receptor D2 affinity by using [3H]spiperone as the radioligand in rat limbic system at 1 uM concentration of compound; value may range from 20 to 130; assay type: tissue-based
# [17] = target: D(2) dopamine receptor (Rattus norvegicus) (UniProt P61169); assay: In vitro Dopamine receptor D2 affinity by using [3H]spiperone as the radioligand in rat limbic system at 1 uM concentration of compound; assay type: tissue-based
# [18] = target: T1, Serotonin 2 (5-HT2) receptor; assay: In vitro 5-hydroxytryptamine 2 receptor affinity by using [3H]spiperone as the radioligand in rat cortical tissue; value may range from 29 to 132
# D(2) dopamine receptor [19] = target: T2, D(2) dopamine receptor; assay: In vitro Dopamine receptor D2 affinity by using [3H]spiperone as the radioligand in rat limbic system at 1 uM concentration of compound; value may range from 1 to 2; assay type: tissue-based
smiles,measurement,setting,value
C[C@@H]1CN(CCCn2c3ccccc3c3ccccc32)C[C@H](C)N1 [RIMCAZOLE],IC50,[1],> 0.00005 M
same,AB50,Rattus norvegicus [2],39 mg/kg
Cl.Clc1ccc2[nH]c3c(c2c1)CN(CCCN1CCN(c2ncccn2)CC1)CC3,Ki,D(2) dopamine receptor [3],55 nM
same,AB50,Rattus norvegicus [4],>40 mg/kg
Cl.Clc1ccc2[nH]c3c(c2c1)CN(CCc1ccc2ccccc2n1)CC3,AB50,Rattus norvegicus [4],>40 mg/kg
Fc1ccc(C(CCCN2CCc3[nH]c4ccc(F)cc4c3C2)c2ccc(F)cc2)cc1,Ki,D(2) dopamine receptor [5],18 nM
O=C(CCCN1CCC(O)(c2ccc(Cl)cc2)CC1)c1ccc(F)cc1 [HALOPERIDOL],ED50,Mus musculus [6],0.1 mg/kg
same,ED50,Mus musculus [7],0.1 mg/kg
same,AB50,Rattus norvegicus [4],0.2 mg/kg
Cl.Fc1ccc(-n2c3c(c4cc(F)ccc42)CN(CCc2ccncc2)CC3)cc1,Ki,[8],55 nM
same,AB50,Rattus norvegicus [9],16 mg/kg
Cl.Fc1ccc2[nH]c3c(c2c1)CN(CCc1ccccn1)CC3,AB50,Rattus norvegicus [10],38 mg/kg
same,Ki,[11],173 nM
Cl.c1ccc2c3c([nH]c2c1)CCN(CCCCc1ccncc1)C3,inhibition,[12],41%
same,AB50,Rattus norvegicus [4],>20 mg/kg
Cl.c1cncc(CCCN2CCc3[nH]c4ccccc4c3C2)c1,inhibition,[13],43%
same,Ki,[14],252 nM
same,AB50,Rattus norvegicus [15],33 mg/kg
c1cnc(N2CCN(CCCN3CCc4[nH]c5ccccc5c4C3)CC2)nc1,Ki,D(2) dopamine receptor [16],60 nM
c1ccc(CCN2CCc3[nH]c4ccccc4c3C2)nc1,inhibition,[17],33%
Cl.Clc1ccc2[nH]c3c(c2c1)CN(CCCCc1ccncc1)CC3,AB50,Rattus norvegicus [10],36 mg/kg
same,Ki,[18],60 nM
Fc1ccc(-n2c3c(c4cc(F)ccc42)CN(CCCCc2ccnc4ccccc24)CC3)cc1,Ki,D(2) dopamine receptor [19],1 nM
